This is an account of results in ChEMBL document CHEMBL4024708, “Recent synthetic and medicinal perspectives of dihydropyrimidinones: A review” (Eur J Med Chem, 2017).

The MIC is the smallest concentration in the dilution series that meets the test's criterion for growth inhibition. In general, inhibition in vivo refers to the share of the control response that was lost under treatment. For orientation: pKi means −log10 of the Ki, conventionally taken in molar units. The term GI50 denotes the concentration that inhibits growth by half.

pKi: −log10 of the molar value. ≈ marks a conversion by molar mass, not a printed value.

The nature of experiment [1]: Antioxidant activity assessed as cupric ion reducing activity by measuring increase in absorbance at 100 ppm by CUPRAC assay. The class given is functional. In short, it runs like this: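 CUPRAC assay. Sample solution was mixed with distilled water, at a pH close to 7. Reduction of Cu(II) to Cu(I) was followed as the increase in absorbance at 450 nm of the reaction mixture.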

Experiment [2] in a line: Antioxidant activity assessed as DPPH free radical scavenging activity at 100 ppm after 30 mins in dark by spectrophotometric method relative to control. Format: functional. In outline:
(§1)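 DPPH (1,1-diphenyl-2-picrylhydrazyl) radical scavenging assay. The change in absorbance was read at 517 nm on a spectrophotometer. Activity is given as percent inhibition of the DPPH radical, calculated as (absorbance of control − absorbance of sample)/absorbance of control × 100.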
On the technique in general: DPPH is a stable violet radical that fades when it is reduced.

Experiment [3] can be described thus: Antioxidant activity assessed as DPPH free radical scavenging activity at 12.5 ppm after 30 mins in dark by spectrophotometric method relative to control. Format: functional. In outline:
as §1

Experiment [4] has as its system Pseudomonas aeruginosa. Description: Antibacterial activity against Pseudomonas aeruginosa MTCC 2581 by spectrophotometric method. The class given is functional. In outline:
(§2)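 Serial broth dilution, 200 to 15.625 μg/mL, in nutrient broth, sonicated 10 min. Inoculum gave a starting density of 10^3–10^4 CFU/mL. Flasks were shaken at 200 rpm and 37 °C, and growth followed by the rise in absorbance at 600 nm. MIC is the lowest concentration inhibiting the organism. Controls: compound without inoculum, and inoculum without compound.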

The subject of experiment [5] is Staphylococcus aureus. The experiment can be described thus: Antibacterial activity against Staphylococcus aureus MTCC 3160 by spectrophotometric method. The class given is functional. In outline: as §2
For experiment [6], the system named is Mus musculus. The experiment can be described thus: Anticonvulsant activity in ip dosed maximal electroshock induced seizure mouse model assessed as suppression of hind limb tonic extension measured at 4 hrs post dose. Format: functional. As to conditions: read-out: MED. In short, it runs like this: (§3)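 Albino mice given the compound ip, suspended in 0.5% methyl cellulose–water, at 30, 100 and 300 mg/kg. Maximal electroshock by corneal electrodes: 50 mA, 60 Hz, 0.2 s. Abolition of hind limb tonic extension scored as protection. Value is the minimum dose active in half or more of the mice.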

Experiment [7] concerns Mus musculus. The experiment can be described thus: Anticonvulsant activity in ip dosed maximal electroshock induced seizure mouse model assessed as suppression of hind limb tonic extension measured at 0.5 hrs post dose. Format: functional. As to conditions: read-out: MED. In short, it runs like this:
as §3
In general terms: In the maximal electroshock model the usual endpoint is tonic extension of the hind limbs.

Experiment [8] has as its system Rattus norvegicus. The experiment can be described thus: Anti-inflammatory activity in rat assessed as inhibition of carrageenan-induced hind paw edema at 10 mg/kg, po pretreated for 1 hr followed by carrageenan challenge measured after 3 hrs by plethysmometer relative to control. The class given is functional. In short, it runs like this:
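Albino rats; carrageenan-induced paw edema test after Winter et al., with diclofenac sodium as reference standard. Percentage reduction in inflammation recorded 3 h after carrageenan, relative to carrageenan-only animals.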

The test system of experiment [9] is Klebsiella pneumoniae. The experiment can be described thus: Antibacterial activity against Klebsiella pneumoniae MTCC 7028 by spectrophotometric method. The class given is functional. In short, it runs like this: as §2
The test system of experiment [10] is Escherichia coli. Description: Antibacterial activity against Escherichia coli MTCC 443 by spectrophotometric method. The class given is functional. In outline: as §2
The target of experiment [11] is T1, Alpha-1A adrenergic receptor (Homo sapiens, UniProt P35348).
T1 sequence (P35348 whole entry): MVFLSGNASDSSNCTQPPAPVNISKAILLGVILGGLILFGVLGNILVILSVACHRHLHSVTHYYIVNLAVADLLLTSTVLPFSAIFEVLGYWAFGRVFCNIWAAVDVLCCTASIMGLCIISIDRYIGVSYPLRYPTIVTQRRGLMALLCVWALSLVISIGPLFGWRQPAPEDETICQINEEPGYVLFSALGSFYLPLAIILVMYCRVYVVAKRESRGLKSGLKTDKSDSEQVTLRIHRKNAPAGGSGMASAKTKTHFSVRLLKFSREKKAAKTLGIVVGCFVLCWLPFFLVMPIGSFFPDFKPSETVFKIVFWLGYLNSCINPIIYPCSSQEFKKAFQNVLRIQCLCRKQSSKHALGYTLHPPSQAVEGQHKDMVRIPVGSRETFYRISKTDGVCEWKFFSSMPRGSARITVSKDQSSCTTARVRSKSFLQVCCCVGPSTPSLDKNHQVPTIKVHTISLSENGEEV
The experiment can be described thus: Displacement of [125I]L-762,459 from recombinant human alpha1a adrenergic receptor expressed in mammalian cells measured after 1 hr. The class given is cell-based. A general note: Displacement assays read how much labelled ligand stays bound in the presence of the test substance.

Experiment [12] concerns SR. Description: Growth inhibition of human SR cells after 48 hrs by SRB assay. Format: functional.
Experiment [13] has as its system CCRF-CEM. The experiment can be described thus: cells. As to conditions: Homo sapiens, 48 h.

Take `O=C(O)c1cc(O)c(O)c(O)c1`: the absorbance in experiment [1] was determined as 1.4. Moreover, the Activity in experiment [2] was found to be 92.4%; in [3] it was 62.4%.

Turning to `CCC(=O)C1=C(C)NC(=O)NC1c1ccc([N+](=O)[O-])cc1` (centres undefined), the MIC was 15.6 to 31.2 µg/mL (≈ 53.9 to 108 µM) in experiment [4] and 62.5 to 125 µg/mL (≈ 216 to 432 µM) in experiment [5].

Regarding `O=C1NC(=O)C(c2ccccc2)(c2ccccc2)N1` [PHENYTOIN], the minimal effective dose in experiment [6] and in experiment [7] was 30 mg/kg each time.

`COc1ccc(C2NC(S)=NC(c3ccccc3)=C2CC(=O)O)cc1` (centres undefined): the inhibition in vivo at 10 mg/kg in experiment [8] was 32%.

Take `CCC(=O)C1=C(C)NC(=O)NC1c1cccc(Cl)c1` (centres undefined): the results for the MIC in experiment [4] (read-out: MIC), in experiment [9] and in experiment [10] were 62.5 µg/mL (≈ 224 µM), 31.2 to 62.5 µg/mL (≈ 112 to 224 µM) and 15.6 to 31.2 µg/mL (≈ 56 to 112 µM), respectively.

With `CCC(=O)C1=C(C)NC(=O)NC1c1cccc(OC)c1` (centres undefined), the MIC in [4] (read-out: MIC) and in [5] was 250 µg/mL (≈ 911 µM) each time.

On to `CCCCC1NC(=O)NC(C)=C1C(=O)CC` (centres undefined), for which the MIC in [4] (read-out: MIC) and in experiment [5] was 250 µg/mL (≈ 1110 µM) throughout.

In the case of `COc1ccc(C2NC(=S)NC(c3ccc(C)cc3)=C2CC(=O)O)cc1` (centres undefined), in [8], the inhibition in vivo at 10 mg/kg was found to be 33%.

Turning to `SC1=NC(n2nc(-c3ccccc3)nc2-c2ccccc2)=CC(c2ccc(-c3ccccc3)cc2)N1` (centres undefined), the values for the minimal effective dose in experiment [6] and in [7] were 300 mg/kg and 100 mg/kg, respectively.

On to `CN(C)c1ccc(C2C=C(n3cc(-c4ccccc4)nc3-c3ccccc3)N=C(S)N2)cc1` (centres undefined), for which the results for the minimal effective dose in [6] and in [7] were 300 mg/kg and 100 mg/kg, respectively.

On to `COCC1=C(C(=O)NCCCN2CCC(C#N)(c3ccc(F)cc3)CC2)[C@@H](c2ccc(F)cc2)NCN1`, for which the pKi in [11] was 9.77.

In the case of `O=c1c(O)c(-c2ccc(O)c(O)c2)oc2cc(O)cc(O)c12`, the absorbance in experiment [1] came out at 1.2. The Activity in experiment [2] was 82.3%; in experiment [3], 55.3%.

As for `Cc1ccc(C2=C(CC(=O)O)C(c3ccc(Cl)cc3)NC(S)=N2)cc1` (centres undefined), in experiment [8], the inhibition in vivo at 10 mg/kg worked out at 22%.

With `O=[N+]([O-])c1cccc(C2C=C(n3cc(-c4ccccc4)nc3-c3ccccc3)N=C(S)N2)c1` (centres undefined), the results for the minimal effective dose in experiment [6] and in experiment [7] were 300 mg/kg and 30 mg/kg, respectively.

For the compound `O=c1/c(=C/c2ccc([N+](=O)[O-])o2)sc2n1C(c1ccc3c(c1)OCO3)C=C(c1cc(F)c(Cl)cc1Cl)N=2` (centres undefined), the GI50 in [12] was 3.34 µM; in experiment [13], 3.24 µM.

Regarding `COc1ccc(C2NC(=O)NC(C)=C2C(C)=O)cc1` (centres undefined), the minimal inhibitory concentration (MIC) is 250 µg/mL (≈ 960 µM) in [4] (read-out: MIC), 62.5 to 125 µg/mL (≈ 240 to 480 µM) in experiment [5] and 31.2 to 62.5 µg/mL (≈ 120 to 240 µM) in [9].

Consider `CCC(=O)C1=C(C)NC(=O)NC1c1ccccc1` (centres undefined), for which the MIC in experiment [4] was 15.6 to 31.2 µg/mL (≈ 63.9 to 128 µM); in experiment [5], 62.5 to 125 µg/mL (≈ 256 to 512 µM).

Turning to `O=C(O)CC1=C(c2ccccc2)N=C(S)NC1c1ccccc1` (centres undefined), the inhibition in vivo at 10 mg/kg in experiment [8] is 17%.

As for `CC1=C(C(=O)NCCCN2CCC(c3ccc(F)cc3)CC2)[C@@H](c2ccc(F)c(F)c2)N(C)C(=O)N1C`, the negative logarithm of the Ki (pKi) in experiment [11] was 9.85.

For the compound `O=C(O)CC1=C(c2ccc(Cl)cc2)N=C(S)NC1c1ccc(Cl)cc1` (centres undefined), the inhibition in vivo at 10 mg/kg in [8] came to 25%.

`O=C(O)CC1=C(c2ccc(Cl)cc2)N=C(S)NC1c1ccccc1` (centres undefined): the inhibition in vivo at 10 mg/kg in experiment [8] was found to be 20%.

For the compound `Cc1ccc(C2=C(CC(=O)O)C(c3ccccc3)NC(S)=N2)cc1` (centres undefined), the inhibition in vivo at 10 mg/kg in experiment [8] worked out at 28%.
